Measured values: ChEMBL document CHEMBL1148654, “DNA binding affinity of bisguanidine and bis(2-aminoimidazoline) derivatives with in vivo antitrypanosomal activity” (J Med Chem, 2006)
Activity calls are given as the source filed them. The calls are words filed in the database; no cut-off is given here.

What was measured:
Nucleic Acid = experiment: Binding affinity to Trypanosoma brucei rhodesiense DNA; assay type: nucleic-acid assay
[1] = test system: Trypanosoma brucei brucei; experiment: Antitrypanosomal activity against trypomastigotes of AT1 wild type Trypanosoma brucei brucei 427; assay type: functional, organism-based
[2] = test system: Trypanosoma brucei brucei; experiment: Antitrypanosomal activity against trypomastigotes of AT1 knockout Trypanosoma brucei brucei 427; assay type: functional, organism-based
[3] = test system: Trypanosoma brucei brucei; experiment: Activity against Trypanosoma brucei brucei STIB795 in infected NMRI mouse at 20 mg/kg, ip; assay type: functional, organism-based; design: dose 20 mg/kg
In short: (§1)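 Mice infected ip with 1 × 10^5 (STIB 795) or 2 × 10^4 (STIB 900) bloodstream forms, in groups of four. Dosed ip once daily on days 3–6, with an untreated control group. Parasitemia checked every second day to day 14, then twice weekly to day 60. Deaths recorded for mean survival time. Cured means surviving and aparasitemic at 60 days.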

[4] = test system: Trypanosoma brucei brucei; experiment: Activity against Trypanosoma brucei brucei STIB795 in infected NMRI mouse at 10 mg/kg, ip; assay type: functional, organism-based; design: dose 10 mg/kg; in short: as §1
[5] = test system: Trypanosoma brucei rhodesiense; experiment: Activity against Trypanosoma brucei rhodesiense STIB900 in infected NMRI mouse at 20 mg/kg, ip; assay type: functional, organism-based; design: dose 20 mg/kg; in short: as §1
Trypanosoma brucei [6] = experiment: Activity against Trypanosoma brucei GVR35 in infected NMRI mouse at 20 mg/kg, ip; assay type: functional, organism-based; design: dose 20 mg/kg
Trypanosoma brucei [7] = experiment: Activity against Trypanosoma brucei GVR35 in infected NMRI mouse at 40 mg/kg, ip; assay type: functional, organism-based; design: dose 40 mg/kg

| Compound | Activity (Nucleic Acid) | Activity [3] | also measured |
| --- | --- | --- | --- |
| N=C(N)Nc1ccc(Cc2ccc(NC(=N)N)cc2)cc1 | Active |  |  |
| O=S(=O)(c1ccc(NC2=NCCN2)cc1)c1ccc(NC2=NCCN2)cc1 | inactive |  |  |
| N=C(N)Nc1ccc(Nc2ccc(NC(=N)N)cc2)cc1 | Active | Active | IC50 [1]: 3 nM; IC50 [2]: 2.2 nM |
| c1cc(NC2=NCCN2)ccc1Cc1ccc(NC2=NCCN2)cc1 | Active |  |  |
| N=C(N)c1ccc(OCCCCCOc2ccc(C(=N)N)cc2)cc1 | Active |  |  |
| N=C(N)Nc1ccc(CCCCCCCCc2ccc(NC(=N)N)cc2)cc1 |  |  | Activity [4]: inactive |
| CC(C)(C)OC(=O)N1CC[N+](C(=O)OC(C)(C)C)=C1Nc1ccc(Nc2ccc(NC3=[N+](C(=O)OC(C)(C)C)CCN3C(=O)OC(C)(C)C)cc2)cc1 |  | inactive |  |
| c1cc(Nc2ccc(NC3=NCCN3)cc2)ccc1NC1=NCCN1 | Active | Active | Activity [5]: Active; Activity (Trypanosoma brucei [6]): inactive; IC50 [1]: 63.7 nM; IC50 [2]: 162 nM |
| c1cc(N2CCN(c3ccc(NC4=NCCN4)cc3)CC2)ccc1NC1=NCCN1 | Active | Toxic |  |
| N=C(N)Nc1ccc(N2CCN(c3ccc(NC(=N)N)cc3)CC2)cc1 | Active |  |  |
| N=C(N)c1ccc(/N=N/Nc2ccc(C(=N)N)cc2)cc1 |  |  | Activity (Trypanosoma brucei [7]): inactive |
| N=C(N)Nc1ccc(C(=O)c2ccc(NC(=N)N)cc2)cc1 | Active |  |  |
| N=C(N)Nc1ccc(S(=O)(=O)c2ccc(NC(=N)N)cc2)cc1 | inactive |  |  |
